Test results taken from ChEMBL document CHEMBL5579886, “Selective Degradation of MLK3 by a Novel CEP1347-VHL-02 PROTAC Compound Limits the Oncogenic Potential of TNBC” (J Med Chem, 2024).
Active and inactive are the calls of the source. The rule behind the calls is not given here.

Tests used:
[1] = molecular target: T1, von Hippel-Lindau disease tumor suppressor/Mitogen-activated protein kinase kinase kinase 10 (Homo sapiens) (UniProt Q02779+P40337); experiment: PROTAC activity at VHL/MLK2 in human MCF7 cells assessed as protein degradation at 1 uM incubated for 24 hrs by immunoblot analysis; type: cell-based
T1 sequence (P40337 whole entry, looked up): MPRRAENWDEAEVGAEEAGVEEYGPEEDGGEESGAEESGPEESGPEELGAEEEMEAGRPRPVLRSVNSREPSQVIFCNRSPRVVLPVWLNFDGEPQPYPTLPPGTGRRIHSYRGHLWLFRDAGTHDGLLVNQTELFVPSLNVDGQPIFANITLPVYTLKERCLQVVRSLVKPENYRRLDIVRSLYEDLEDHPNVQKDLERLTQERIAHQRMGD
T1 sequence (Q02779 whole entry, looked up): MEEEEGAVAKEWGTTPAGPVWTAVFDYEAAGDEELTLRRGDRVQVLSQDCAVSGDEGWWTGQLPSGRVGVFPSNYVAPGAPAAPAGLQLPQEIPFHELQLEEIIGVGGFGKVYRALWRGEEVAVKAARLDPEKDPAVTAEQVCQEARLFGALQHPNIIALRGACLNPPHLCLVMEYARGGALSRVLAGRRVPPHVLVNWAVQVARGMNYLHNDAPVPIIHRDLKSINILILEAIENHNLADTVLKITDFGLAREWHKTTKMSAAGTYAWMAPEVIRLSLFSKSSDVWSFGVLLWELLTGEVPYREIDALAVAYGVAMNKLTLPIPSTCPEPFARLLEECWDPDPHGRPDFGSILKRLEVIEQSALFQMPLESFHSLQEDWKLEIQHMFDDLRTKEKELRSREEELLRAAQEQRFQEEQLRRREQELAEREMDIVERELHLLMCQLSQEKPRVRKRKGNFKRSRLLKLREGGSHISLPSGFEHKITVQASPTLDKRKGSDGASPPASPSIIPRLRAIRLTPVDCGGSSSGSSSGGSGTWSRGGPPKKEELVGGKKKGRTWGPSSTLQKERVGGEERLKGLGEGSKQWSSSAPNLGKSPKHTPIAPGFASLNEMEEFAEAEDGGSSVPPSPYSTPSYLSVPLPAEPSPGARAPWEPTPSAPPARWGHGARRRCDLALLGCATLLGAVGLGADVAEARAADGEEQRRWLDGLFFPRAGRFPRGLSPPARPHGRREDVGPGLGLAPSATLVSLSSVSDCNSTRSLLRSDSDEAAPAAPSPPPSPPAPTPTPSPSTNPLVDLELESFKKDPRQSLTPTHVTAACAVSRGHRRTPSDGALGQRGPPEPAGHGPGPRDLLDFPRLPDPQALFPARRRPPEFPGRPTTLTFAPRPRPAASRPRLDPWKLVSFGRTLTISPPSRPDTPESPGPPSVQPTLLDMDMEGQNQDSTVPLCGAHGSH
Summary of the method: (§1)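 Endogenous MLK1, MLK2 or MLK4 levels in MCF-7 and MDA-MB-468 cells. Cells were grown in high-glucose DMEM with 10% FBS, seeded at 100 000 cells/well and treated the next day for 24 h, with DMSO as control. Lysis was in RIPA with protease inhibitor, followed by 10% SDS-PAGE, nitrocellulose transfer and ECL immunoblot with GAPDH or β-actin as loading control.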

[2] = test system: MCF7; experiment: Effect on ERK pathway in human MCF7 cells at 1 uM measured after 24 hrs by immunoblot analysis; type: functional, cell-based
[3] = molecular target: T2, von Hippel-Lindau disease tumor suppressor/Mitogen-activated protein kinase kinase kinase 11 (Homo sapiens, UniProt Q16584+P40337); experiment: PROTAC activity at VHL/DOX-inducible MLK3 (unknown origin) overexpressed in carfilzomib-treated human HCC1806 cells assessed as protein degradation at 0.25 to 1 uM measured after 7 hrs by immunoblot analysis; type: cell-based; settings: dose 0.25-1 µM
Summary of the method: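 HCC1806 cells with DOX-inducible MLK3 were induced with 1 μg/mL DOX for 24 h. They were pretreated with 1 μM carfilzomib (proteasome inhibitor) for 1 h, then with PROTAC at 0.25–1 μM for 7 h, with DMSO as control. MLK3 was assessed by ECL immunoblot.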
Target sequence in this assay (P40337 whole entry, looked up): as the sequence (P40337 whole entry, looked up) above
Target sequence in this assay (Q16584 whole entry, looked up): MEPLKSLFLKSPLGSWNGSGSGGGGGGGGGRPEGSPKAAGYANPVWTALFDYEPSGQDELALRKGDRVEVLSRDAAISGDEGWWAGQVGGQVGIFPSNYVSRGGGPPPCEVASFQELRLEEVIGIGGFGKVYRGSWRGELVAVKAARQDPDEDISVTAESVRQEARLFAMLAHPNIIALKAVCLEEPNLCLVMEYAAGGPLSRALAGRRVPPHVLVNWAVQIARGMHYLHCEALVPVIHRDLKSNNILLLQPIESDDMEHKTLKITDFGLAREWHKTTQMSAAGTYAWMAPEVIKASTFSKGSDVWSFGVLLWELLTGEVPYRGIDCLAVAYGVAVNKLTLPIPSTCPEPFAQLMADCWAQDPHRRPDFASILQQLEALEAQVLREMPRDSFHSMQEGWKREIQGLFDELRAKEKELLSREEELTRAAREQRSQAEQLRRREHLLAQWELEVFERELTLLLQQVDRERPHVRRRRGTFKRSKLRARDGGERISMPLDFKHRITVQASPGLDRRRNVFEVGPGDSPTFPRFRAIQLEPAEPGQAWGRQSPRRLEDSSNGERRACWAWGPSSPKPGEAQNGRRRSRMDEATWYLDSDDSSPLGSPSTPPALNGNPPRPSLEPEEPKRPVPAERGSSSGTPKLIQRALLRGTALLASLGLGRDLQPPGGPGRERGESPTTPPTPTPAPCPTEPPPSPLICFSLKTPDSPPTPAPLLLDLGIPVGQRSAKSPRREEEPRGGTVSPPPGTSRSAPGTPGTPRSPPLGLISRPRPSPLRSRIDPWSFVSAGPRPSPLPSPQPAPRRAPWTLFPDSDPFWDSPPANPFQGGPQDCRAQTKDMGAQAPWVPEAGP

[4] = molecular target: T3, von Hippel-Lindau disease tumor suppressor/Mitogen-activated protein kinase kinase kinase 21 (Homo sapiens) (UniProt P40337+Q5TCX8); experiment: PROTAC activity at IAP/MLK4 in human MDA-MB-468 cells assessed as protein degradation at 1 uM incubated for 24 hrs by immunoblot analysis; type: cell-based; summary of the method: as §1
T3 sequence (P40337 whole entry, looked up): as the sequence (P40337 whole entry, looked up) above
T3 sequence (Q5TCX8 whole entry, looked up): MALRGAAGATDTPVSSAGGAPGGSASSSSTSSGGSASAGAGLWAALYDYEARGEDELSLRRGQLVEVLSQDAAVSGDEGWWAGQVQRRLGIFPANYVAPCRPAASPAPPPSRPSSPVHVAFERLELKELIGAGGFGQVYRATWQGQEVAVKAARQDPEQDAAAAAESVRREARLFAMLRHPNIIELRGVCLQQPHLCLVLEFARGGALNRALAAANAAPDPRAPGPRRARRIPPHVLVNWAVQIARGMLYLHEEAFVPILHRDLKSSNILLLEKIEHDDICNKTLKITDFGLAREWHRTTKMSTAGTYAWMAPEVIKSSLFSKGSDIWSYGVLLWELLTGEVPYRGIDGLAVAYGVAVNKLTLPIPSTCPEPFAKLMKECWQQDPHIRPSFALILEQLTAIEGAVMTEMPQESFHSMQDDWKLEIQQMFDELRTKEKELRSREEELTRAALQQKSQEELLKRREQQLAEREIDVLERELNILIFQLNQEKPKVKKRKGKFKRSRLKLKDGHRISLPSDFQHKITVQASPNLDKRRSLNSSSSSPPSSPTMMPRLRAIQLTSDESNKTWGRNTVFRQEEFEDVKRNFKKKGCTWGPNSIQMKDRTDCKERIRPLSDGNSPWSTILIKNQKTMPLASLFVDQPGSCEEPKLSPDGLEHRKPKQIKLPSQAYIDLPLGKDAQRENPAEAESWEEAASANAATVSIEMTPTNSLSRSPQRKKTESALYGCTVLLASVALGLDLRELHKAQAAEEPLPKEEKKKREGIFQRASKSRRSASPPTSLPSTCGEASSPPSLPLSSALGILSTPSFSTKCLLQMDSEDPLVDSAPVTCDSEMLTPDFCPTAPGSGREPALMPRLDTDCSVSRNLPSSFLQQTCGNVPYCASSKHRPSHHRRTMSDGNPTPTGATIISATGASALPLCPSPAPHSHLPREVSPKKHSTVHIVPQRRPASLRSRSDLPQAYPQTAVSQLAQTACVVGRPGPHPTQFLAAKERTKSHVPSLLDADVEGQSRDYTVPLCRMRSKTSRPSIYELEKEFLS

[5] = molecular target: T3, von Hippel-Lindau disease tumor suppressor/Mitogen-activated protein kinase kinase kinase 21 (Homo sapiens); experiment: PROTAC activity at IAP/MLK4 in human MCF7 cells assessed as protein degradation at 1 uM incubated for 24 hrs by immunoblot analysis; type: cell-based; summary of the method: as §1
[6] = molecular target: T1, von Hippel-Lindau disease tumor suppressor/Mitogen-activated protein kinase kinase kinase 10 (Homo sapiens); experiment: PROTAC activity at IAP/MLK2 in human MDA-MB-468 cells assessed as protein degradation at 1 uM incubated for 24 hrs by immunoblot analysis; type: cell-based; summary of the method: as §1
[7] = molecular target: T2, von Hippel-Lindau disease tumor suppressor/Mitogen-activated protein kinase kinase kinase 11; experiment: PROTAC activity at VHL/MLK3 in carfilzomib-treated human MCF7 cells assessed as protein degradation at 1 uM measured after 7 hrs by immunoblot analysis; type: cell-based
Summary of the method: (§2)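 MCF-7 and MDA-MB-468 cells were seeded at 100 000/well. The next day they were pretreated with 1 μM carfilzomib for 1 h, then treated with 1 μM PROTAC for 7 h, with DMSO as control. Endogenous MLK3 was measured by immunoblot of RIPA lysates.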
Target sequence in this assay (P40337 whole entry, looked up): as the sequence (P40337 whole entry, looked up) above
Target sequence in this assay (Q16584 whole entry, looked up): as the sequence (Q16584 whole entry, looked up) above

[8] = test system: MCF7; experiment: Inhibition of colony formation in human MCF7 cells harboring siMLK3 by crystal violet staining based analysis; type: functional, cell-based
Summary of the method: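 MCF-7 or MDA-MB-468 seeded at 10 000 cells/well, transfected next day with MAP3K11 SMARTpool siRNA or nontargeting control siRNA; crystal violet staining 7 days after transfection. Knockdown confirmed by immunoblot.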

[9] = molecular target: T2, von Hippel-Lindau disease tumor suppressor/Mitogen-activated protein kinase kinase kinase 11; experiment: PROTAC activity at VHL/MLK3 in human MDA-MB-468 cells assessed as protein degradation measured after 24 hrs by Western blot analysis; type: cell-based
Summary of the method: (§3)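 Endogenous MLK3: cells seeded at 100 000/well, treated next day for 24 h with PROTAC at 0.1–5 μM, DMSO control; immunoblot with GAPDH or β-actin loading control. Remaining MLK3 percentage plotted against concentration to derive DC50 and Dmax.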
Target sequence in this assay (Q16584 whole entry): as the sequence (Q16584 whole entry, looked up) above
Target sequence in this assay (P40337 whole entry): as the sequence (P40337 whole entry, looked up) above

[10] = molecular target: T1, von Hippel-Lindau disease tumor suppressor/Mitogen-activated protein kinase kinase kinase 10 (Homo sapiens); experiment: PROTAC activity at IAP/MLK2 in human MCF7 cells assessed as protein degradation at 1 uM incubated for 24 hrs by immunoblot analysis; type: cell-based; summary of the method: as §1
[11] = molecular target: T2, von Hippel-Lindau disease tumor suppressor/Mitogen-activated protein kinase kinase kinase 11; experiment: PROTAC activity at VHL/DOX-inducible MLK3 (unknown origin) overexpressed in human HCC1806 cells assessed as protein degradation at 0.25 uM incubated for 24 hrs by immunoblot analysis; type: cell-based
Target sequence in this assay (P40337 whole entry, looked up): as above
Target sequence in this assay (Q16584 whole entry, looked up): as the sequence (Q16584 whole entry, looked up) above

[12] = test system: MCF7; experiment: Growth inhibition of human MCF7 cell spheroids in hydrogel at 1 uM incubated for 10 days; type: functional, cell-based; settings: time 10.0 day
Summary of the method: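 4000 cells plated on top of hydrogels and grown 10 days with 1 μM PROTAC or DMSO; spheroid formation and size scored.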

[13] = molecular target: T2, von Hippel-Lindau disease tumor suppressor/Mitogen-activated protein kinase kinase kinase 11; experiment: PROTAC activity at VHL/MLK3 in human MCF7 cells assessed as protein degradation at 0.1 to 5 uM measured after 24 hrs by Western blot analysis relative to control; type: cell-based; settings: dose 0.1-5 µM; summary of the method: as §3
Target sequence in this assay (P40337 whole entry, looked up): as the sequence (P40337 whole entry, looked up) above
Target sequence in this assay (Q16584 whole entry, looked up): as the sequence (Q16584 whole entry, looked up) above

[14] = molecular target: T2, von Hippel-Lindau disease tumor suppressor/Mitogen-activated protein kinase kinase kinase 11; experiment: PROTAC activity at VHL/MLK3 in human MDA-MB-468 cells assessed as half life of protein degradation at 1 uM by Western blot analysis; type: cell-based
Summary of the method: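 Endogenous MLK3: cells seeded at 100 000/well, treated next day with 1 μM PROTAC for 4–48 h, DMSO control; immunoblot with GAPDH or β-actin loading control. Remaining MLK3 quantified over time and t1/2 derived.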
Target sequence in this assay (P40337 whole entry, looked up): as the sequence (P40337 whole entry, looked up) above
Target sequence in this assay (Q16584 whole entry, looked up): as the sequence (Q16584 whole entry, looked up) above

[15] = molecular target: von Hippel-Lindau disease tumor suppressor/Mitogen-activated protein kinase kinase kinase 9 (Homo sapiens) (UniProt P80192+P40337); experiment: PROTAC activity at VHL/DOX-inducible MLK1 (unknown origin) overexpressed in human A-375 cells assessed as protein degradation at 0.1 to 5 uM incubated for 24 hrs by immunoblot analysis; type: cell-based; settings: dose 0.1-5 µM
Summary of the method: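 A375 cells carried lentiviral DOX-inducible MLK1, MLK2 or MLK4 and were grown in RPMI-1640 with 10% FBS. Cells were seeded at 100 000/well and induced with 1 μg/mL DOX. After 24 h they were treated at 0.1–5 μM for 24 h, with DMSO as control. Levels were read by ECL immunoblot of RIPA lysates, with GAPDH or β-actin loading control.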

[16] = test system: MDA-MB-468; experiment: Effect on ERK pathway in human MDA-MB-468 cells at 1 uM measured after 24 hrs by immunoblot analysis; type: functional, cell-based
[17] = molecular target: T2, von Hippel-Lindau disease tumor suppressor/Mitogen-activated protein kinase kinase kinase 11; experiment: PROTAC activity at VHL/MLK3 in human MCF7 cells assessed as protein degradation at 1 uM measured after 24 hrs by immunoblot analysis
Target sequence in this assay (P40337 whole entry, looked up): as the sequence (P40337 whole entry, looked up) above
Target sequence in this assay (Q16584 whole entry, looked up): as the sequence (Q16584 whole entry, looked up) above

[18] = molecular target: T3, von Hippel-Lindau disease tumor suppressor/Mitogen-activated protein kinase kinase kinase 21 (Homo sapiens); experiment: PROTAC activity at VHL/MLK4 in human MCF7 cells assessed as protein degradation at 1 uM incubated for 24 hrs by immunoblot analysis; type: cell-based; summary of the method: as §1
[19] = molecular target: T3, von Hippel-Lindau disease tumor suppressor/Mitogen-activated protein kinase kinase kinase 21 (Homo sapiens); experiment: PROTAC activity at VHL/MLK4 in human MDA-MB-468 cells assessed as protein degradation at 1 uM incubated for 24 hrs by immunoblot analysis; type: cell-based; summary of the method: as §1
[20] = test system: MDA-MB-468; experiment: Induction of cell cycle arrest at G2/M phase in human MDA-MB-468 cells at 1 uM measured after 48 hrs by PI staining based flow cytometry; type: functional
Summary of the method: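 Cells seeded at 50 000/well, exposed to 1 μM PROTAC or DMSO for 48 h, trypsinized, fixed in ice-cold methanol and held at –20 °C; next day stained with PI/RNase solution and read by flow cytometry. Two independent experiments.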

[21] = molecular target: T2, von Hippel-Lindau disease tumor suppressor/Mitogen-activated protein kinase kinase kinase 11; experiment: PROTAC activity at VHL/MLK3 in carfilzomib-treated human MDA-MB-468 cells assessed as protein degradation at 1 uM measured after 7 hrs by immunoblot analysis; type: cell-based; summary of the method: as §2
[22] = molecular target: T2, von Hippel-Lindau disease tumor suppressor/Mitogen-activated protein kinase kinase kinase 11; experiment: PROTAC activity at VHL/MLK3 in human MDA-MB-468 cells assessed as protein degradation at 0.1 to 5 uM measured after 24 hrs by Western blot analysis relative to control; type: cell-based; settings: dose 0.1-5 µM; summary of the method: as §3

With `CCSCc1ccc2c(c1)c1c3c(c4c5cc(CSCC)ccc5n5c4c1n2[C@H]1C[C@](O)(C(=O)NCCOCCOCCOCC(=O)N[C@H](C(=O)N2C[C@H](O)C[C@H]2C(=O)N[C@@H](C)c2ccc(-c4scnc4C)cc2)C(C)(C)C)[C@]5(C)O1)CNC3=O` the Activity [1] was “inactive”, the Activity [2] was “inactive” and the Activity [3] was “inactive”. For the same compound, the Activity [4] was “inactive”, the Activity [5] was “inactive” and the Activity [6] was “inactive”. The Activity [7] was “inactive”, the inhibition [8] was “inactive” and the DC50 [9] was 300 nM. The Activity [10] was “inactive”, the Activity [11] was “Active” and the “growth inhibition (GI)” value [12] was “inactive”. The Emax [13] was 77%, the T1/2 [14] was 4 h and the Activity [15] was “inactive”. For the same compound, the Activity [16] was “inactive”, the Activity [17] was “Active” and the Activity [18] was “inactive”. The Activity [19] was “inactive”, the Activity [20] was “Active” and the Activity [21] was “inactive”. It also gave an Emax [22] of 63%.
